Tests used:
[1] = Therapeutic index, ratio of IC50 for human H9 cells to EC50 for HIV1 3B; format: cell-based; conditions: read-out: TI
Outline: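 Mock-infected H9 cells were run in parallel under the same conditions, and toxicity was measured by XTT. IC50 is the concentration toxic to 50% of the cells. TI = IC50/EC50, where EC50 is 50% suppression of HIV-1 IIIB replication measured by day-6 p24 antigen capture.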

[2] = test system: Human immunodeficiency virus 1; test: Antiviral activity against HIV1 IIIB infected in human H9 cells after 6 days by p24 antigen capture assay; conditions: Human immunodeficiency virus 1, H9, 144 h
[3] = target: Human immunodeficiency virus type 1 reverse transcriptase (Human immunodeficiency virus 1, UniProt Q72547); test: Inhibition of HIV1 DH012 reverse transcriptase by roche colorimetric assay
Outline: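 HIV-1 DH012 RT activity was measured across a range of test-compound concentrations using a colorimetric RT kit run per the manufacturer's protocol; IC50 taken as the inhibitory concentration.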

[4] = test system: Human immunodeficiency virus 1; test: Antiviral activity against HIV1 3B infected in human H9 cells assessed as inhibition of viral replication at up to 100 ug/mL after 6 hrs by p24 antigen based assay; format: functional, organism-based; conditions: in the assay text read “after 6 days” for “after 6 hrs”
Outline: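 H9 human T cells (3 × 10^5 cells/mL) infected with HIV-1 IIIB at 125 TCID50. Compounds dissolved in DMSO and screened at final 100, 20, 4 and 0.8 μg/mL, with further dilutions for actives. Medium was replaced on days 1 and 4 post-infection. On day 6 the supernatant p24 antigen was measured by capture assay. EC50 is the concentration suppressing replication by 50%.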

SMILES	selectivity ratio [1]	EC50 [2]	IC50 [3]	EC50 [4]
Cc1cc(=O)oc2c3c(ccc12)S[C@@H](C)[C@@H](OC(=O)[C@]12CC[C@](C)(C(=O)O1)C2(C)C)[C@H]3OC(=O)[C@]12CC[C@](C)(C(=O)O1)C2(C)C	> 1000	< 39 nM	–	–
Cc1cc(=O)oc2c3c(ccc12)S[C@H](C)[C@H](OC(=O)[C@]12CC[C@](C)(C(=O)O1)C2(C)C)[C@@H]3OC(=O)[C@]12CC[C@](C)(C(=O)O1)C2(C)C	31.1	1260 nM	–	–
Cc1cc(=O)oc2c3c(ccc12)SC[C@H](OC(=O)[C@]12CC[C@](C)(C(=O)O1)C2(C)C)[C@@H]3OC(=O)[C@]12CC[C@](C)(C(=O)O1)C2(C)C	40.6	990 nM	–	–
Cc1cc(=O)oc2c3c(ccc12)S(=O)(=O)[C@@H](C)C(OC(=O)C12CCC(C)(C(=O)O1)C2(C)C)C3OC(=O)C12CCC(C)(C(=O)O1)C2(C)C (some centres undefined)	11.1	3370 nM	–	–
Cc1cc(=O)oc2c3c(ccc12)OC(C)(C)[C@H](OC(=O)[C@]12CC[C@](C)(C(=O)O1)C2(C)C)[C@@H]3OC(=O)[C@]12CC[C@](C)(C(=O)O1)C2(C)C	301	126 nM	10400 nM	–
Cc1cc(=O)oc2c3c(ccc12)OC[C@H](OC(=O)[C@]12CC[C@](C)(C(=O)O1)C2(C)C)[C@@H]3OC(=O)[C@]12CC[C@](C)(C(=O)O1)C2(C)C	2.54	16200 nM	–	–
Cc1cc(=O)oc2c3c(ccc12)[S+]([O-])[C@H](C)[C@H](OC(=O)[C@]12CC[C@](C)(C(=O)O1)C2(C)C)[C@@H]3OC(=O)[C@]12CC[C@](C)(C(=O)O1)C2(C)C (some centres undefined)	1.57	24400 nM	–	–
Cc1cc(=O)oc2c3c(ccc12)O[C@@H](C)[C@H](OC(=O)[C@]12CC[C@](C)(C(=O)O1)C2(C)C)[C@@H]3OC(=O)[C@]12CC[C@](C)(C(=O)O1)C2(C)C	> 706	< 40 nM	6700 nM	–
Cc1cc(=O)oc2c3c(ccc12)O[C@H](C)[C@H](OC(=O)[C@]12CC[C@](C)(C(=O)O1)C2(C)C)[C@@H]3OC(=O)[C@]12CC[C@](C)(C(=O)O1)C2(C)C	–	–	–	Not Active
Cc1cc(=O)oc2c3c(ccc12)O[C@H](C)[C@@H](OC(=O)[C@]12CC[C@](C)(C(=O)O1)C2(C)C)[C@H]3OC(=O)[C@]12CC[C@](C)(C(=O)O1)C2(C)C	17.8	2260 nM	–	–
Cc1cn([C@H]2C[C@H](N=[N+]=[N-])[C@@H](CO)O2)c(=O)[nH]c1=O [ZIDOVUDINE]	–	10 nM	–	–
Cc1cc(=O)oc2c3c(ccc12)S[C@H](C)[C@@H](OC(=O)[C@]12CC[C@](C)(C(=O)O1)C2(C)C)[C@H]3OC(=O)[C@]12CC[C@](C)(C(=O)O1)C2(C)C	–	–	–	Not Active
Cc1cc(=O)oc2c3c(ccc12)[S+]([O-])[C@@H](C)C(OC(=O)C12CCC(C)(C(=O)O1)C2(C)C)C3OC(=O)C12CCC(C)(C(=O)O1)C2(C)C (some centres undefined)	–	–	–	Not Active
